Experimental findings from ChEMBL document CHEMBL4002589, “Tri- and Tetrasubstituted Pyridinylimidazoles as Covalent Inhibitors of c-Jun N-Terminal Kinase 3” (J Med Chem, 2017) are described below.

Calls of active or inactive are those of the source. The rule behind the calls is not given here.

The nature of data set [1]: Drug metabolism in human liver microsomes at 100 uM preincubated with NADPH regenerating system for 5 mins followed by addition of liver microsomes measured after 190 mins by LC-MS analysis. Type of data set: ADME, microsome. To be noted: read-out: Drug metabolism. A general note: Liver microsomes are a subcellular fraction often used to study metabolism.
The target of data set [2] is T1, Serine/threonine-protein kinase Sgk1 (Homo sapiens) (UniProt O00141).
T1 sequence (whole entry): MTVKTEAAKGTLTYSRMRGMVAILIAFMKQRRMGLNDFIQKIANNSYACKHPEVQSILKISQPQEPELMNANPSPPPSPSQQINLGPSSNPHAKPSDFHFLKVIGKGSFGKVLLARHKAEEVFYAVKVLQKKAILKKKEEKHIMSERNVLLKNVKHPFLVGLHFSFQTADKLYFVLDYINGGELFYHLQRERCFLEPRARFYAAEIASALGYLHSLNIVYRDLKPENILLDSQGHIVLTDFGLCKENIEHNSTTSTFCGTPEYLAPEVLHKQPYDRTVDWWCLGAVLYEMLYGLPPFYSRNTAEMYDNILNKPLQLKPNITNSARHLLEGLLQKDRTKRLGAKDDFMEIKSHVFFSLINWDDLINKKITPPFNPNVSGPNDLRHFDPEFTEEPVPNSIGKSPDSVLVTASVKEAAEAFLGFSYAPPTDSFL
As to the kind of experiment: Inhibition of full length human GST-tagged SGK1 expressed in Sf9 cells assessed as residual activity at 1 uM relative to control. A digest of the protocol: (§1)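 Each inhibitor is tested at a single concentration, 1 µM or 0.5 µM depending on the compound. Results are reported as residual kinase activity.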

In data set [3] the target is T2, Serine/threonine-protein kinase TAO2 (Homo sapiens) (UniProt Q9UL54).
T2 sequence (whole entry): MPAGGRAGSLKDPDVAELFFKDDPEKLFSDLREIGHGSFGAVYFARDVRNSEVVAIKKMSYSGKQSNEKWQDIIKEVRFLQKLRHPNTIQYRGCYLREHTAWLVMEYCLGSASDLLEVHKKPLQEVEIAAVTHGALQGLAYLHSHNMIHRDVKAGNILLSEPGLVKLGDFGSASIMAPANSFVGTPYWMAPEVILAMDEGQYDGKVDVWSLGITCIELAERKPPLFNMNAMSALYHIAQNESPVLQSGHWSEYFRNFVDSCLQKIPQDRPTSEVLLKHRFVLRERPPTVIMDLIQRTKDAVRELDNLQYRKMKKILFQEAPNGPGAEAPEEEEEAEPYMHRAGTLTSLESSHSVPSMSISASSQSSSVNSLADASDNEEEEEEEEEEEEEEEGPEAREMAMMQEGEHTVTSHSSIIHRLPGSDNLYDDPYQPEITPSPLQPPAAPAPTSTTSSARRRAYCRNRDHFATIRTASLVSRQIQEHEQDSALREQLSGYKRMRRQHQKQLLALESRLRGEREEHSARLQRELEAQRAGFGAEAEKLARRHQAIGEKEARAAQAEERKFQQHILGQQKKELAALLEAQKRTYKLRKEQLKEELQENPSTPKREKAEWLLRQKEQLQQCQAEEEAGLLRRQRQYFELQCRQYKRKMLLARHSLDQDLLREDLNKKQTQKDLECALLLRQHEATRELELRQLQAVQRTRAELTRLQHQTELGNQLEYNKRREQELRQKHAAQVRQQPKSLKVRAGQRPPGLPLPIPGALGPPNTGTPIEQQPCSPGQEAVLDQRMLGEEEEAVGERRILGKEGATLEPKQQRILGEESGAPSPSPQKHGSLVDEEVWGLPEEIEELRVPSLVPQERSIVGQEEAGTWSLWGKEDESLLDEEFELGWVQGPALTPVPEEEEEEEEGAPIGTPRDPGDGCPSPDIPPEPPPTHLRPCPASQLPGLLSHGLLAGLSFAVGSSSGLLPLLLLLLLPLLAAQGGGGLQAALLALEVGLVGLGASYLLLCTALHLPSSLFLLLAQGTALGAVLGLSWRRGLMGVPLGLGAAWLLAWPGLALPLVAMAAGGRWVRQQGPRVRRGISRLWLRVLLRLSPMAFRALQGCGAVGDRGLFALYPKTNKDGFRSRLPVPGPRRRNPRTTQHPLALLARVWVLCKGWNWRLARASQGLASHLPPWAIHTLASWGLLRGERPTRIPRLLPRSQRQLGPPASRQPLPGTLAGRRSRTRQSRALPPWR
As to the kind of experiment: Inhibition of TAOK2 (unknown origin) assessed as residual activity at 1 uM relative to control. In a few lines:
as §1

For data set [4], the target named is Dual specificity protein kinase CLK4 (Homo sapiens) (UniProt Q9HAZ1). As to the kind of experiment: Inhibition of CLK4 (unknown origin) assessed as residual activity at 1 uM relative to control. A digest of the protocol:
as §1

Data set [5] addresses Serine/threonine-protein kinase 16 (Homo sapiens) (UniProt O75716). As to the kind of experiment: Inhibition of full length human GST-tagged TSF1 expressed in Sf9 cells assessed as residual activity at 1 uM relative to control. In a few lines:
as §1

Data set [6] has as its target Mitogen-activated protein kinase 14 (Homo sapiens, UniProt Q16539). As to the kind of experiment: Inhibition of GST-His tagged human p38alpha expressed in Escherichia coli assessed as reduction in ATF2 phosphorylation measured after 60 mins by ELISA. In a few lines: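 ELISA kinase assays run in parallel for JNK3 and p38α, with 60 min incubation. IC50 values are the mean of three experiments.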

The target of data set [7] is Casein kinase I isoform delta (Homo sapiens) (UniProt P48730). As to the kind of experiment: Inhibition of CK1 delta (unknown origin) assessed as residual activity at 1 uM relative to control. A digest of the protocol:
as §1

Data set [8] concerns the target Casein kinase I isoform gamma-3 (Homo sapiens) (UniProt Q9Y6M4). As to the kind of experiment: Inhibition of CK1 gamma3 (unknown origin) assessed as residual activity at 1 uM relative to control. In a few lines: as §1
The target of data set [9] is Mitogen-activated protein kinase kinase kinase 11 (Homo sapiens) (UniProt Q16584). As to the kind of experiment: Inhibition of MAP3K11 (unknown origin) assessed as residual activity at 1 uM relative to control. In a few lines: as §1
Data set [10] has as its target Mitogen-activated protein kinase 10 (Homo sapiens, UniProt P53779). As to the kind of experiment: Inhibition of recombinant 6x-His-tagged JNK3 (39 to 402 residues) (unknown origin) expressed in Escherichia coli BL21(DE3) assessed as reduction in ATF2 phosphorylation measured after 50 mins by ELISA.
Data set [11] deals with Mitogen-activated protein kinase 10 (Homo sapiens), P53779 [C154A]. As to the kind of experiment: Covalent binding affinity to JNK3 C154A mutant (unknown origin) at 5 molar excess after 1 hr by LC-muESI-QTOF mass spectrometry. A digest of the protocol:
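Intact-protein mass spectrometry with a JNK3 mutant carrying Cys-154→Ala. Inhibitor is incubated with the protein. Unbound and reversibly bound ligand are removed by chromatography and by a high declustering potential before ionization. The protein is then analysed by LC-µESI-QTOF to look for a mass shift from a covalent adduct.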

Chain of Mitogen-activated protein kinase 14 (Q16539 whole entry): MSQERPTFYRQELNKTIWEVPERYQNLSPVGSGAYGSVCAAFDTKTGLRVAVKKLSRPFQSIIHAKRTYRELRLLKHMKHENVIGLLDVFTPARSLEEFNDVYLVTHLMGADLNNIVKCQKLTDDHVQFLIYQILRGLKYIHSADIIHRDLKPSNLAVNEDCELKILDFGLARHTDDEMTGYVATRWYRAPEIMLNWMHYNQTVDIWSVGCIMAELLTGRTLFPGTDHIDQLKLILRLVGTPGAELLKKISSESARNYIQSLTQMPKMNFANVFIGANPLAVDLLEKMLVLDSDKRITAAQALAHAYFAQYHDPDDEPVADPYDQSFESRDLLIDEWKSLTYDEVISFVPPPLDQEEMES
Chain of Mitogen-activated protein kinase 10 (Homo sapiens), P53779 [C154A] (P53779 whole entry C154A): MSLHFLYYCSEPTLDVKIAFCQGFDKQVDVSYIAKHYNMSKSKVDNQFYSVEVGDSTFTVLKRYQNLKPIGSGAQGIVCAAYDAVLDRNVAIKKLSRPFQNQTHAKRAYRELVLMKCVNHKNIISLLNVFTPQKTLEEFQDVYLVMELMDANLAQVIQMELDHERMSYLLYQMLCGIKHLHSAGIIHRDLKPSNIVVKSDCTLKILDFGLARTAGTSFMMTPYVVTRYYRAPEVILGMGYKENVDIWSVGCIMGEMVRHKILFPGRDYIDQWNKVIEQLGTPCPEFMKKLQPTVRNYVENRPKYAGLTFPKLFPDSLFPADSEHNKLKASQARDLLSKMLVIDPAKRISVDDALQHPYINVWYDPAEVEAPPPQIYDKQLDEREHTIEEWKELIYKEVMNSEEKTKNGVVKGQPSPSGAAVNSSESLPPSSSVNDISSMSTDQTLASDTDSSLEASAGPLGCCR
Chain of Casein kinase I isoform gamma-3 (Homo sapiens) (Q9Y6M4 whole entry, looked up, canonical isoform): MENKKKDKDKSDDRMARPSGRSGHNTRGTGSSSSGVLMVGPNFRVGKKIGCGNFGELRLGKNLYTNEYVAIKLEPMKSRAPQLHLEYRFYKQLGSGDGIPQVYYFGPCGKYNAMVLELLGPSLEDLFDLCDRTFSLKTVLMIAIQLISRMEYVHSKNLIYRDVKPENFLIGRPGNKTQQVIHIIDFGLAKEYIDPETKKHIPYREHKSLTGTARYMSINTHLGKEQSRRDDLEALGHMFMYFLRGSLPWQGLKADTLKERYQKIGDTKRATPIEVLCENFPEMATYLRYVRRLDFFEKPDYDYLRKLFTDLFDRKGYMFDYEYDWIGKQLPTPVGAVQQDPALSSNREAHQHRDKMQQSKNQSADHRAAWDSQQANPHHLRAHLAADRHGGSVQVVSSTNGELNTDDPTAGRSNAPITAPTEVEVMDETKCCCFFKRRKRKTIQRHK
Chain of Dual specificity protein kinase CLK4 (Homo sapiens) (Q9HAZ1 whole entry, looked up): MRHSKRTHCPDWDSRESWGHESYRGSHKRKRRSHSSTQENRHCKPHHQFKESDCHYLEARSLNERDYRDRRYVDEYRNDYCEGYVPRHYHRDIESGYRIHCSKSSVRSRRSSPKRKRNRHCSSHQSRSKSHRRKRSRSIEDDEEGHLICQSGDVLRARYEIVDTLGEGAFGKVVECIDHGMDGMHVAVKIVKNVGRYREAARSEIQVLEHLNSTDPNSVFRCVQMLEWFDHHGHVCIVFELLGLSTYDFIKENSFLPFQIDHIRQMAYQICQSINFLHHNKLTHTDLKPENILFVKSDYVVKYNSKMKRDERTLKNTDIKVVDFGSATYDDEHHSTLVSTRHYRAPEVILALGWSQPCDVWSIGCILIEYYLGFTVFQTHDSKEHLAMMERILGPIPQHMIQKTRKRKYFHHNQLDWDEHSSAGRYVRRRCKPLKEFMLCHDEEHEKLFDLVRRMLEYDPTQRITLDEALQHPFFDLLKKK
Chain of Casein kinase I isoform delta (Homo sapiens) (P48730 whole entry, looked up, canonical isoform): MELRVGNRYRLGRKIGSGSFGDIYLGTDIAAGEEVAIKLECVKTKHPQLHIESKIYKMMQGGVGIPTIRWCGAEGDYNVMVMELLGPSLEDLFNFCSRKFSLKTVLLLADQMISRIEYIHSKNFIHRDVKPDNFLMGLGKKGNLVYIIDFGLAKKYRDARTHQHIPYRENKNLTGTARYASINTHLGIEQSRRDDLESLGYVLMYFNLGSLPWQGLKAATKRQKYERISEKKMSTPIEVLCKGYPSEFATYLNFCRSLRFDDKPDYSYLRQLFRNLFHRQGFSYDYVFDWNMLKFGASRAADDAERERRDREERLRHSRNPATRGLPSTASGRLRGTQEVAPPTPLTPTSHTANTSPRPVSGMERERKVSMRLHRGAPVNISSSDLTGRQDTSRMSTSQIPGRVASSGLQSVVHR
Chain of Mitogen-activated protein kinase kinase kinase 11 (Homo sapiens) (Q16584 whole entry, looked up, the tested form may be a part): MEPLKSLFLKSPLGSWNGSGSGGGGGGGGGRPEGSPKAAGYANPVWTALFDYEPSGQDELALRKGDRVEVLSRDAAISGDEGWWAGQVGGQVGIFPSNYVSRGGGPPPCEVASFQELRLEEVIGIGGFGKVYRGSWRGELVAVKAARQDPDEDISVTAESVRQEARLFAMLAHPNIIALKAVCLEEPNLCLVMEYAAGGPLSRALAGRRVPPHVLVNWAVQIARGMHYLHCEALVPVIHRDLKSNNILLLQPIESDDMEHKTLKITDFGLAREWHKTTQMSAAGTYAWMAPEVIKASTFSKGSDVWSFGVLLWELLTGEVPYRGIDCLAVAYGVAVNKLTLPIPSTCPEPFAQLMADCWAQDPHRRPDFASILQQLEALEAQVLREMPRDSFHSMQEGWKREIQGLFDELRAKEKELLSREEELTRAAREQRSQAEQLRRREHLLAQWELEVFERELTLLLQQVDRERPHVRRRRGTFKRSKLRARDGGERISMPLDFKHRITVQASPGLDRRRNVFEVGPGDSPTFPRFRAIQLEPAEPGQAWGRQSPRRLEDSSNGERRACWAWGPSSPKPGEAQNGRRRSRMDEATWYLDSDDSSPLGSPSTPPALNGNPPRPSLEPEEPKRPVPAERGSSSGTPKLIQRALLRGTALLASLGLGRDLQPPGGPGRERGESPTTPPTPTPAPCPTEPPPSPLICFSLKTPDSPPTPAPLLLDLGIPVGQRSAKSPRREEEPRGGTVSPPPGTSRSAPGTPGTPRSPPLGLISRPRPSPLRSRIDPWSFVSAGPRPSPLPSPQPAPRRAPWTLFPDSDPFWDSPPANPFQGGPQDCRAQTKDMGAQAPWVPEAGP
Chain of Mitogen-activated protein kinase 10 (P53779 whole entry, the tested form may be a part): as the sequence (P53779 whole entry C154A) above, with A154C counted along it
Chain of Serine/threonine-protein kinase 16 (Homo sapiens) (O75716 whole entry): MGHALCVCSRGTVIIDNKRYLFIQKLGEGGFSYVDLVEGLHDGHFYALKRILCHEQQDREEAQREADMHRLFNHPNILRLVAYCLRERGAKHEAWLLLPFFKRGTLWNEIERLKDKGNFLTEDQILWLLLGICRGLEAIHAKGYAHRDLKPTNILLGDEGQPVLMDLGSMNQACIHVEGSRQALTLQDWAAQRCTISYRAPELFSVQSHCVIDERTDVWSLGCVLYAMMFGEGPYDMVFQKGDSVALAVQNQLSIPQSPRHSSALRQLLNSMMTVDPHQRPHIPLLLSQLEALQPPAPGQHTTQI

Take `C=CC(=O)Nc1cccc(C(=O)Nc2ccc(Nc3cc(-c4[nH]c(SC)nc4C)ccn3)cc2)c1`: in [1], the metabolised at 190 min, 100 µM is 31%. Moreover, the Activity in data set [2], in data set [3], in [4], in [5], in data set [7] and in data set [8] was 10 to 29% throughout. The Activity in [9] fell in the range of 10 to 29%. Also, the IC50 in [6] turned out to be 1950 nM; in [10] it was 2 nM. The result in data set [11] was inactive.

By IC50 is commonly meant the point on the concentration scale where inhibition reaches its midpoint.
